Consider six compounds from ChEMBL document CHEMBL1128579, “The role of charge in polyamine analogue recognition” (J Med Chem, 1995).

A value given as a limit tells only on which side of the number the result lay.

The target of data set [1] is Spermidine/spermine N(1)-acetyltransferase (SAT) (Mus musculus) (UniProt Q6P8J2+P48026). Description: Impact on polyamine biosynthetic enzyme Spermidine N-acetyl-transferase in L1210 cells treated with the compound for 48 hr. In kind it is cell-based. More on the design: concentration or dose not given beside the values. Put shortly: (§1)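 L1210 cells treated with analogue: 4 h for ODC, 6 h for AdoMetDC, 48 h for SSAT. ODC and AdoMetDC measured as 14CO2 released from [14C]carboxyl-labeled L-ornithine or S-adenosyl-L-methionine. SSAT measured as [14C]acetylspermidine formed from SPD and [14C]acetyl-CoA. Triplicate runs, each with untreated and positive controls (10 μM DENSPM for ODC and AdoMetDC). Activity given as % of untreated control.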
Chain of Spermidine/spermine N(1)-acetyltransferase (SAT) (Mus musculus) (P48026 whole entry, looked up): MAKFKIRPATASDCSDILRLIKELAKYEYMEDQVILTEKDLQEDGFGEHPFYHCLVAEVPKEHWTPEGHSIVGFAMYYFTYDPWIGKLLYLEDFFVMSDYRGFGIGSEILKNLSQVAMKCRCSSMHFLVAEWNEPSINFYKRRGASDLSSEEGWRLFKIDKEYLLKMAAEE
Chain of Spermidine/spermine N(1)-acetyltransferase (SAT) (Mus musculus) (Q6P8J2 whole entry, looked up): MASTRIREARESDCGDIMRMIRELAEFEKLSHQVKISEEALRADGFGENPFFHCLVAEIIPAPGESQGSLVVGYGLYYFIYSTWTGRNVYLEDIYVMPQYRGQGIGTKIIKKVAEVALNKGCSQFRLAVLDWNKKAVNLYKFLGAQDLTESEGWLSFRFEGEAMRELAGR

For data set [2], the system named is L1210. Description: Inhibitory concentration against L1210 cells on 96h incubation. The format is functional, cell-based. The note with it: Mus musculus, L1210, 96 h. Put shortly: (§2)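 Murine L1210 leukemia cells in suspension in RPMI-1640 with 10% NuSerum, HEPES-MOPS and 1 mM aminoguanidine, 37 °C, 5% CO2. Log-phase cultures at (0.5-1.0) × 10^5 cells/mL treated with filtered aqueous analogue for 48 h, then reseeded and grown a further 48 h. Cells counted by Coulter counter. IC50 is the concentration giving 50% of control growth, corrected for initial inoculum.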

In data set [3] the test system is L1210. Description: Impact (30 uM) on polyamine(Put) pools in L1210 cells, expressed relative to untreated controls (control = 100%). In kind it is functional, Mus musculus. A digest of the protocol: (§3)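 Logarithmic-phase murine L1210 cells grown 48 h with analogue at the stated concentration. Cells washed twice in cold RPMI-1640 and extracted with 0.6 N perchloric acid; supernatants held at -20 °C, then analysed by HPLC. Put, Spd and Spm given relative to untreated controls (100%); intracellular analogue given as pmol/10^6 cells.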

In data set [4] the test system is L1210. The data set can be described thus: Impact on polyamine biosynthetic enzyme, S-adenosyl-L-methionine decarboxylase in L1210 cells treated with the compound for 6 hr. In kind it is cell-based. Further details: concentration or dose not given beside the values. Put shortly: as §1
For data set [5], the system named is L1210. The data set can be described thus: Impact (30 uM) on polyamine(Spd) pools in L1210 cells, expressed relative to untreated controls (control = 100%). In kind it is functional, Mus musculus. Put shortly: as §3
Data set [6] has as its system L1210. Description: Impact (30 uM) on polyamine(Spm) pools in L1210 cells, expressed relative to untreated controls (control = 100%). In kind it is functional, Mus musculus. Put shortly: as §3
The target of data set [7] is T1, Ornithine decarboxylase (Mus musculus) (UniProt P00860).
T1 sequence (whole entry): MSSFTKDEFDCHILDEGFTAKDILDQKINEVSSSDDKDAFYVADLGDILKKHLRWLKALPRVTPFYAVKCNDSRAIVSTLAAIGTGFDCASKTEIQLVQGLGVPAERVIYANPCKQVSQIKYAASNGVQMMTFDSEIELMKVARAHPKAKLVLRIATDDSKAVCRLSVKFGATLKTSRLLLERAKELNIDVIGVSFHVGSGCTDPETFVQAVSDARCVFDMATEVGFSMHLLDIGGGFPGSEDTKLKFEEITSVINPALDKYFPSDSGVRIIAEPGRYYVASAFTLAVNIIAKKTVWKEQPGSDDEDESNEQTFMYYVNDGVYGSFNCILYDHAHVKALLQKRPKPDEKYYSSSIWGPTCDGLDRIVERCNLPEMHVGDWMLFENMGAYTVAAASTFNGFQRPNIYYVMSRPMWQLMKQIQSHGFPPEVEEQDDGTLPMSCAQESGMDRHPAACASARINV
Description: Impact on polyamine biosynthetic enzyme, Ornithine decarboxylase in L1210 cells treated with the compound for 4 hr. In kind it is cell-based. Further details: concentration or dose not given beside the values. Put shortly:
as §1

In data set [8] the test system is L1210. Description: Level (30 uM) in L1210 cells. In kind it is functional, Mus musculus. Put shortly:
as §3

Data set [9] is described as follows: Titrimetrically measured pKa2 value of the compound. The format is physicochemical. The note with it: read-out: pKa2. Put shortly: (§4)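 pKa values determined by titration; relative abundance of each ionic species then calculated for pH 7.4.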
Data set [10] in a line: Titrimetrically measured pKa1 value of the compound. The format is physicochemical. The conditions noted are these: read-out: pKa1. Put shortly:
as §4

Data set [11] can be described thus: Titrimetrically measured pKa4 value of the compound. In kind it is physicochemical. The conditions noted are these: read-out: pKa4. Put shortly:
as §4

Data set [12] concerns L1210. The data set can be described thus: Impact (100 uM) on polyamine(Put) pools in L1210 cells, expressed relative to untreated controls (control = 100%). The format is functional, Mus musculus. A digest of the protocol: as §3
The subject of data set [13] is L1210. Description: Impact (100 uM) on polyamine(Spd) pools in L1210 cells, expressed relative to untreated controls (control = 100%). In kind it is functional, Mus musculus. A digest of the protocol:
as §3

The subject of data set [14] is L1210. Description: Impact (100 uM) on polyamine(Spm) pools in L1210 cells, expressed relative to untreated controls (control = 100%). In kind it is functional, Mus musculus. Put shortly:
as §3

Data set [15] is described as follows: Titrimetrically measured pKa3 value of the compound. The format is physicochemical. The conditions noted are these: read-out: pKa3. A digest of the protocol:
as §4

Data set [16] deals with L1210. Description: Concentration inhibiting radiolabeled spermidine transport in L1210 cells. In kind it is functional, cell-based, Mus musculus. Put shortly:
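Competition with [3H]- or [14C]spermidine uptake into L1210 leukemia cells. Cells incubated 20 min at 37 °C in RPMI-1640 with 1, 2, 4, 6, 8 and 10 μM radiolabeled SPD, alone or plus 10, 25 or 50 μM analogue. Cells pelleted at 0–4 °C, washed with cold medium containing 1 μM SPD, NaOH-dissolved, then scintillation counted. Ki taken from Lineweaver–Burk plots as simple competitive inhibition.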

For data set [17], the system named is L1210. The data set can be described thus: Inhibitory concentration against L1210 cells on 96 hr incubation. In kind it is functional, cell-based. The note with it: Mus musculus, L1210, 96 h. Put shortly: as §2
Data set [18] relates to L1210. The data set can be described thus: Impact (2 uM) on polyamine(Spm) pools in L1210 cells, expressed relative to untreated controls (control = 100%). The format is functional, Mus musculus. A digest of the protocol: as §3
Data set [19] relates to L1210. Description: Impact (2 uM) on polyamine(Put) pools in L1210 cells, expressed relative to untreated controls (control = 100%). In kind it is functional, Mus musculus. A digest of the protocol: as §3
In data set [20] the test system is L1210. Description: Level (2 uM) in L1210 cells. The format is functional, Mus musculus. Put shortly: as §3
Data set [21] relates to L1210. Description: Impact (2 uM) on polyamine(Spd) pools in L1210 cells, expressed relative to untreated controls (control = 100%). The format is functional, Mus musculus. Put shortly: as §3
Data set [22] has as its system L1210. Description: Level (100 uM) in L1210 cells. The format is functional, Mus musculus. A digest of the protocol:
as §3

Broadly, the IC50 is the concentration that gives 50% inhibition. With `CCNCCCNCCCCNCCCNCC` [BIS(ETHYL)SPERMINE], the Control in [1] was found to be 460%; in data set [4], 28%; in [7], 3%. In [2], the IC50 was found to be 0.2 µM. The Polyamine pools came to 0% in data set [3], 0% in data set [5] and 22% in data set [6]. Also, the Analogue level in data set [8] was 1780 pM (10e6*cells)-1.
One may read the Ki as the equilibrium dissociation constant of an inhibitor or competing ligand from its target. As to `c1cc(CNCCCCNCc2ccncc2)ccn1`, the figures for the Control in data set [1], in data set [4] and in [7] were 87%, 100% and 90%, respectively. The pKa was determined as 7.64 in data set [9], 9.23 in [10], 3.77 in data set [11] and 4.43 in data set [15]. For the same compound, the Polyamine pools worked out at 87% in [12], 95% in data set [13] and 99% in data set [14]. For the same compound, the Ki in data set [16] was more than 500 µM. The concentration for half-maximal inhibition (IC50) in [17] is 80 µM.
`c1cc(CCNCCCCNCCc2ccncc2)ccn1`: the Control in data set [1] is 140%; in [4] it was 100%; in data set [7], 100%. Moreover, the pKa in [9] came out at 8.85; in data set [10], 9.81; in data set [11], 4.93; in data set [15] it was 5.69. Further, the Polyamine pools in [12] is on record as 124%; in data set [13], 85%; in [14] it was 96%. The same compound came in with a Ki in data set [16] of more than 500 µM. In [17], this compound yielded an IC50 of more than 100 µM.
On to `C(CCNCC1CCNCC1)CNCC1CCNCC1`, for which the Control in data set [1] came to 325%; in data set [4], 39%; in data set [7], 6%. Also, the pKa in data set [9] amounted to 10.7; in [10] it was 10.9; in [11] it was 8.45; in [15], 9.43. For the same compound, the results for the Polyamine pools in [18], in data set [19] and in data set [21] were 50%, 0% and 5%, respectively. For the same compound, in data set [20], the Analogue level is given as 2518 pM (10e6*cells)-1. Affinity in data set [16] was put at a Ki of 4.9 µM. Moreover, in data set [17], the IC50 was found to be 0.1 µM.
Take `NCCCNCCCCNCCCN` [SPERMINE]: the pKa in [9] came to 10.1; in [10], 10.9; in [11] it was 7.95; in data set [15], 8.82.
As for `FC(F)(F)CNCCCNCCCCNCCCNCC(F)(F)F`, the Control in [1] came out at 97%; in [4], 100%; in data set [7], 100%. Further, the half-inhibitory concentration (IC50) in data set [2] was more than 100 µM. The pKa was determined as 9.41 in data set [9], 10.5 in [10], 4.09 in data set [11] and 4.81 in data set [15]. Besides, the results for the Polyamine pools in [12], in data set [13] and in [14] were 103%, 103% and 108%, respectively. Besides, in [22], the Analogue level is recorded as <20 pM (10e6*cells)-1. This compound also displayed an inhibition constant (Ki) in [16] of 285 µM.
